Test results: publication PMC7731903 (Clinical cancer research : an official journal of the …, 2018)
Entries after “also recorded” stand apart in the source; their conditions may differ.

What was measured:
Assay type in all cases: in vivo, human
GCB DLBCL = test: Best response by cell of origin; conditions: MR + MRV; P = 0.058 vs non-GCB, two-sided Fisher exact test
[1] = Alisertib plasma PK in patients; conditions: for AUC / Cmax / Tmax: human, plasma, oral; for AUC: Geometric mean AUCτ (CV); for Cmax: Geometric mean Cmax (CV)
Summary of the method: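 Patients with relapsed/refractory aggressive B-cell NHL took oral test compound twice daily on days 1–7 of 21-day cycles, at 30 to 50 mg b.i.d. Cohorts received it with rituximab 375 mg/m2 i.v. on day 1, with or without vincristine 1.4 mg/m2 (max 2 mg) i.v. on days 1 and 8. Blood was drawn at prespecified times after the morning dose on cycle 1 days 1 and 7. Cmax, tmax and AUCτ were derived by noncompartmental analysis.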

non-GCB DLBCL = test: Best response by cell of origin; conditions: non-GCB-derived disease, 20 patients (MR + MRV)
[2] = tested on: relapsed/refractory aggressive B-cell lymphoma; test: Antitumor activity, investigator-assessed response
[3] = Vincristine plasma PK in presence; conditions: for AUC / AUC(0-inf) / clearance / Cmax / half-life: human, plasma, intravenous; for AUC: Geometric mean AUCτ (CV); for AUC(0-inf): Geometric mean AUC∞ (CV); for clearance: Geometric mean CL (CV); for Cmax: Geometric mean Cmax (CV); for half-life: Mean t1/2z (st. dev)
[4] = 30 mg, MRV, alisertib 30 mg b.i.d., C1D1, n=4
[5] = 30 mg, MRV, alisertib 30 mg b.i.d., C1D7, n=4
[6] = 40 mg, MRV, alisertib 40 mg b.i.d., C1D7, n=20
[7] = 50 mg, MR, alisertib 50 mg b.i.d., C1D7, n=12
[8] = 50 mg, MRV, alisertib 50 mg b.i.d., C1D1, n=3
[9] = 50 mg, MRV, alisertib 50 mg b.i.d., C1D7, n=2
[10] = 30 mg, alisertib 30 mg b.i.d. cohort, C1D1 (alisertib present), n=4
[11] = 30 mg, alisertib 30 mg b.i.d. cohort, C2D1 (alisertib absent), n=3
[12] = 30 mg, alisertib 30 mg b.i.d. cohort, C2D1 (alisertib absent), n=4
[13] = 40 mg, alisertib 40 mg b.i.d. cohort, C2D1 (alisertib absent), n=17
[14] = 40 mg, alisertib 40 mg b.i.d. cohort, C1D1 (alisertib present), n=22
[15] = 40 mg, alisertib 40 mg b.i.d. cohort, C2D1 (alisertib absent), n=16
[16] = 40 mg, alisertib 40 mg b.i.d. cohort, C1D1 (alisertib present), n=25
[17] = 50 mg, alisertib 50 mg b.i.d. cohort, C1D1 (alisertib present), n=3
[18] = 50 mg, alisertib 50 mg b.i.d. cohort, C2D1 (alisertib absent), n=2

## COc1cc(Nc2ncc3c(n2)-c2ccc(Cl)cc2C(c2c(F)cccc2OC)=NC3)ccc1C(=O)O [alisertib]
GCB DLBCL
  Objective response in GCB-derived disease: None of the 7 response-evaluable patients; also recorded: no patients with GCB-derived disease (9/29) achieved an objective response
[1]; [4]
  AUC: 5.22 µM·h
  Cmax: 841 nM
[1]; [5]
  AUC: 11.8 µM·h
  Cmax: 1660 nM
[1]; 30 mg, Median Tmax (range), MRV, alisertib 30 mg b.i.d., C1D1, n=4
  Tmax: 3.5 h
[1]; 30 mg, Median Tmax (range), MRV, alisertib 30 mg b.i.d., C1D7, n=4
  Tmax: 3.1 h
[1]; 40 mg, MRV, alisertib 40 mg b.i.d., C1D1, n=22
  AUC: 7.44 µM·h
[1]; [6]
  AUC: 14.9 µM·h
  Cmax: 1950 nM
[1]; 40 mg, MRV, alisertib 40 mg b.i.d., C1D1, n=25
  Cmax: 1090 nM
[1]; 40 mg, Median Tmax (range), MRV, alisertib 40 mg b.i.d., C1D1, n=25
  Tmax: 3 h
[1]; 40 mg, Median Tmax (range), MRV, alisertib 40 mg b.i.d., C1D7, n=20
  Tmax: 3.1 h
[1]; 50 mg, MR, alisertib 50 mg b.i.d., C1D1, n=12
  AUC: 8.61 µM·h
[1]; [7]
  AUC: 18.7 µM·h
  Cmax: 2590 nM
[1]; [8]
  AUC: 11.2 µM·h
  Cmax: 1670 nM
[1]; [9]
  AUC: 31.8 µM·h
  Cmax: 3500 nM
[1]; 50 mg, MR, alisertib 50 mg b.i.d., C1D1, n=13
  Cmax: 1400 nM
[1]; 50 mg, Median Tmax (range), MR, alisertib 50 mg b.i.d., C1D1, n=13
  Tmax: 3 h
[1]; 50 mg, Median Tmax (range), MR, alisertib 50 mg b.i.d., C1D7, n=12
  Tmax: 2 h
[1]; 50 mg, Median Tmax (range), MRV, alisertib 50 mg b.i.d., C1D1, n=3
  Tmax: 6.1 h
[1]; 50 mg, Median Tmax (range), MRV, alisertib 50 mg b.i.d., C1D7, n=2
  Tmax: 2.5 h
[1]; tmax after dose, with both MR and MRV
  Tmax: ~3 h
[1]; over the range of 30 to 50 mg b.i.d.
  Increase of alisertib exposures with dose: approximately dose-proportional
non-GCB DLBCL; 3 patients
  PR as best response: 15%
non-GCB DLBCL; 6 patients
  CR as best response: 30%
[2]; 37 response-evaluable patients (MR + MRV), n = 14
  ORR (CR + PR): 38%
[2]; Total MR + MRV, N=37
  CR: 7 (19) n (%)
  ORR (CR + PR): 14 (38) n (%)
  PD: 11 (30) n (%)
  PR: 7 (19) n (%)
[2]; all patients (MR + MRV)
  Complete responses (CR): Seven
  Median PFS: 5.1 months
  Partial responses (PRs): 7 patients
[2]; patients with a best response of CR, range 9.0–35.7
  Median DOR: 14.3 months
[2]; patients with a best response of CR, range 10.1–36.9
  Median PFS: 16.4 months
[2]; responding patients (MR + MRV)
  Median DOR: 10.2 months
  Patients achieving first response by the end of cycle 2: 57%

## CC[C@]1(O)C[C@H]2CN(CCc3c([nH]c4ccccc34)[C@@](C(=O)OC)(c3cc4c(cc3OC)N(C=O)[C@H]3[C@@](O)(C(=O)OC)[C@H](OC(C)=O)[C@]5(CC)C=CCN6CC[C@]43[C@@H]65)C2)C1 [vincristine]
[3]; MRV RP2D (alisertib 40 mg b.i.d.), 90% CI 82–115, n = 22
  Geometric mean ratio of vincristine AUC∞, presence vs absence of alisertib: 97%
[3]; [10]
  AUC: 69.2 ng·h/mL
  AUC(0-inf): 77 ng·h/mL
  clearance: 432 mL/min
  half-life: 20.2 h
[3]; 30 mg, alisertib 30 mg b.i.d. cohort, C2D1 (alisertib absent), n=2
  AUC: 60.8 ng·h/mL
[3]; [11]
  AUC(0-inf): 69 ng·h/mL
  half-life: 19.9 h
[3]; [12]
  clearance: 483 mL/min
  Cmax: 98.2 ng/mL
[3]; 40 mg, alisertib 40 mg b.i.d. cohort, C1D1 (alisertib present), n=24
  AUC: 60.1 ng·h/mL
[3]; [13]
  AUC: 67.8 ng·h/mL
  clearance: 432 mL/min
  Cmax: 87.3 ng/mL
[3]; [14]
  AUC(0-inf): 78 ng·h/mL
  half-life: 20 h
[3]; [15]
  AUC(0-inf): 77 ng·h/mL
  half-life: 20.2 h
[3]; [16]
  clearance: 427 mL/min
  Cmax: 82.9 ng/mL
[3]; [17]
  AUC: 98 ng·h/mL
  AUC(0-inf): 111 ng·h/mL
  clearance: 300 mL/min
  Cmax: 149 ng/mL
  half-life: 25.6 h
[3]; [18]
  AUC: 68.4 ng·h/mL
  Cmax: 120 ng/mL
[3]; vincristine 1.4 mg/m^2 + rituximab, alisertib 30 mg b.i.d. cohort, C1D1 (alisertib present), n=4
  Cmax: 120 ng/mL
